Laboratory results from ChEMBL document CHEMBL4028851, “Discovery of Potent Small-Molecule Inhibitors of Ubiquitin-Conjugating Enzyme UbcH5c from α-Santonin Derivatives” (J Med Chem, 2017).
The source made the active and inactive calls. No cut-off for these calls is given here.

Experiments:
[1] = biological target: Ubiquitin-conjugating enzyme E2 D3 (Mus musculus) (UniProt P61079); experiment: Inhibition of UbcH5c in mouse b.End3 cells assessed as decrease in TNF-alpha-mediated IkB-alpha degradation preincubated for 2 hrs followed by TNF-alpha stimulation for 20 mins by Western blot analysis; type: cell-based
Chain of Ubiquitin-conjugating enzyme E2 D3 (Mus musculus) (P61079 whole entry, looked up): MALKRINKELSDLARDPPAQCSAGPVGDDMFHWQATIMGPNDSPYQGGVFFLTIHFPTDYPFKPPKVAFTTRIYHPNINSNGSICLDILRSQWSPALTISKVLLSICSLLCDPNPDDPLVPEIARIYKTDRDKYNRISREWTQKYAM
How it was run: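 bEnd.3 cells (DMEM, 10% FBS) were pretreated with compound at 2.5, 5 or 10 µM for 2 h, then stimulated with 20 ng/mL TNF-α (15 min in the methods, 20 min in the legend). Lysates were run on 10% SDS-PAGE and immunoblotted for phospho-IκBα, IκBα, phospho-p65 and p65, with GAPDH as loading control.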

[2] = biological target: T1, Ubiquitin-conjugating enzyme E2 C (Homo sapiens) (UniProt O00762); experiment: Inhibition of UbcH10 (unknown origin) at 2.5 to 10 uM preincubated for 15 mins followed by E1, Ub and ATP addition measured after 40 mins by Western blot analysis
T1 sequence (whole entry): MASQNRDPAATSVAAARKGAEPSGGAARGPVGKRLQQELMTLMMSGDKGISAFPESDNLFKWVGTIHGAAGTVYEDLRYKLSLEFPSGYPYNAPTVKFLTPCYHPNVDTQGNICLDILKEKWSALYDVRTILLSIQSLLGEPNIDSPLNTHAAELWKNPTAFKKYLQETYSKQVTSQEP

[3] = biological target: T2, Ubiquitin-conjugating enzyme E2 H (Homo sapiens) (UniProt P62256); experiment: Inhibition of UbcH2 (unknown origin) at 2.5 to 10 uM preincubated for 15 mins followed by E1, Ub and ATP addition measured after 40 mins by Western blot analysis
T2 sequence (whole entry): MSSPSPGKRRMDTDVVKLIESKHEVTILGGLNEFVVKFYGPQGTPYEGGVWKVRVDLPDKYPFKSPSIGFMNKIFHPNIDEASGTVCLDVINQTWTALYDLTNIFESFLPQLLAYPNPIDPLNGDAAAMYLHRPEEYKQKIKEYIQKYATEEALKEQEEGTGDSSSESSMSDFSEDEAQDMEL

[4] = biological target: Ubiquitin-conjugating enzyme E2 D3 (Mus musculus) (UniProt P61079); experiment: Inhibition of UbcH5c in mouse b.End3 cells assessed as decrease in TNF-alpha-mediated IkB-alpha degradation at 10 uM preincubated for 2 hrs followed by TNF-alpha stimulation for 15 mins by Western blot analysis
[5] = biological target: T3, Ubiquitin-conjugating enzyme E2 K (Homo sapiens) (UniProt P61086); experiment: Inhibition of E2-25K (unknown origin) at 2.5 to 10 uM preincubated for 15 mins followed by E1, Ub and ATP addition measured after 40 mins by Western blot analysis
T3 sequence (whole entry): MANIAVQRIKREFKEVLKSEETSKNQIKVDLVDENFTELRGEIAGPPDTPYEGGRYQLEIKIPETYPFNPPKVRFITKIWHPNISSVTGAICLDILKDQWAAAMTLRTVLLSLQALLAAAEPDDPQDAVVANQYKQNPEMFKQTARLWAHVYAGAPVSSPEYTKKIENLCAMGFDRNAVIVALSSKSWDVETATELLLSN

Compound: C=C1C(=O)O[C@H]2c3c(C)c(OCc4ccccc4Br)cc(C)c3CC[C@@H]12
- inhibition [1]: Dose-dependent effect
- inhibition [2]: Active
- inhibition [3]: inactive
- inhibition [4]: Active
- inhibition [5]: inactive
